Broadly, the solubility is the concentration that dissolves in the medium under given conditions. By clearance is commonly meant a measure of how efficiently the substance is removed, as volume per time. In general, half-life refers to how long it takes for the measured level to halve. As usually defined, the bioavailability is the share of a dose that reaches the circulation, judged against a reference dose that is usually intravenous. A lower bioavailability goes with poor availability. Usually logP stands for a log measure of how a compound divides between an organic and an aqueous phase. High values mean a more lipophilic compound, low ones a more hydrophilic compound. A word on the Papp: it is a coefficient for how fast a substance crosses the barrier.

Experimental findings from ChEMBL document CHEMBL1795201, “Substituted N-aryl-6-pyrimidinones: a new class of potent, selective, and orally active p38 MAP kinase inhibitors” (Bioorg Med Chem Lett, 2011) are described below.

Data set [1] is described as follows: Metabolic stability in human liver microsomes at 2 uM after 45 mins by LC-MS analysis in presence of NADPH. Type of data set: ADME, Microsome. The settings on record: read-out: Stability. A digest of the protocol: (§1)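 Test compound at 2 μM incubated with liver microsomes (human or rat), NADPH and buffer at 37 °C for 45 min; samples processed by precipitation, then LC-MS measured percent parent compound remaining.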
Background: Liver microsomes are vesicles of endoplasmic reticulum, rich in cytochrome P450 enzymes.

Data set [2] in a line: Metabolic stability in rat liver microsomes at 2 uM after 45 mins by LC-MS analysis in presence of NADPH. Type of data set: ADME, Microsome. The note with it: read-out: Stability. A digest of the protocol: as §1
Data set [3] in a line: Aqueous solubility of the compound in amorphous form at pH 6.5. It counts as physicochemical. A digest of the protocol:
(§2)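 Aqueous solubility measured at pH 6.5, expressed in µg/mL.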

The nature of data set [4]: Clearance in rat at 0.2 mg/kg, iv. The settings on record: in vivo. It counts as ADME, organism-based. Set-up: dose 0.2 mg/kg, route intravenous.
The nature of data set [5]: Volume of distribution at steady state in rat at 0.2 mg/kg, iv. The note with it: in vivo, read-out: Vdss. Also noted: dose 0.2 mg/kg, route intravenous. It counts as ADME, organism-based.
Data set [6] in a line: Half life in rat at 0.2 mg/kg, iv. Set-up: dose 0.2 mg/kg, route intravenous. Type of data set: ADME, organism-based. The note with it: in vivo.
Data set [7] can be described thus: Oral bioavailability in rat at 0.2 mg/kg. It counts as ADME, organism-based. The settings on record: in vivo.
The nature of data set [8]: Lipophilicity, log P of the compound. It counts as physicochemical. The settings on record: octanol/water.
Data set [9] in a line: Clearance in dog at 1 mg/kg, iv. It counts as ADME, organism-based, Canis lupus familiaris. Also noted: dose 1 mg/kg, route intravenous. The settings on record: in vivo.
The nature of data set [10]: Volume of distribution at steady state in dog at 1 mg/kg, iv. Type of data set: ADME, organism-based, Canis lupus familiaris. The settings on record: in vivo, read-out: Vdss. Also noted: dose 1 mg/kg, route intravenous.
Data set [11] can be described thus: Half life in dog at 1 mg/kg, iv. It counts as ADME, organism-based, Canis lupus familiaris. Also noted: dose 1 mg/kg, route intravenous. The settings on record: in vivo.
Data set [12] in a line: Oral bioavailability in dog at 1 mg/kg. It counts as ADME, organism-based, Canis lupus familiaris. The settings on record: in vivo.
Data set [13] can be described thus: Aqueous solubility of the compound in crystalline form at pH 6.5. Type of data set: physicochemical. The note with it: aqueous medium. A digest of the protocol: as §2
The nature of data set [14]: Apparent permeability in human Caco2 cells. It counts as ADME, cell-based. The note with it: Caco-2.
Data set [15] is described as follows: Oral bioavailability in rat at 5 mg/kg administered as suspension. Type of data set: ADME, organism-based. The note with it: in vivo. In a few lines: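 Rats dosed orally at 5 mpk with compound given as a suspension; bioavailability reported as oral BA (suspension).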
Where [16] appears, read: aqueous medium, read-out: solubility.

Converted amounts (≈) assume the structure as drawn.

On to `Cc1ccc(C(=O)NCCO)cc1-n1cnc(OCc2ccc(F)cc2F)c(Cl)c1=O`, for which the remaining at 0.75 h, 2 µM was found to be 99% in data set [1] and 97% in data set [2]. The solubility in data set [3] (setting [16]) worked out at 51 µg/mL (≈ 113 µM); in data set [13], 23 µg/mL (≈ 51.1 µM). The clearance in [4] is 3.19 mL/min/kg; in data set [9] it was 1.59 mL/min/kg. Also, the Vd was determined as 1.32 L/kg in data set [5] and 0.986 L/kg in data set [10]. The figures for the half-life in data set [6] and in [11] were 6.5 h and 8.7 h, respectively. Further, the bioavailability in data set [7] worked out at 99%; in data set [12] it was 67%; in data set [15], 99%. In addition, the logP in data set [8] is 1.65. The Papp in data set [14] was 7.99 ×10⁻⁶ cm/s.
For the compound `Cc1ccc(C(=O)NCC(N)=O)cc1-n1cnc(OCc2ccc(F)cc2F)c(Cl)c1=O`, the remaining at 0.75 h, 2 µM in [1] and in [2] was 100% each time. Besides, in [3] (setting [16]), the solubility came to 14 µg/mL (≈ 30.2 µM).
As for `Cc1ccc(C(=O)NC[C@@H](O)CO)cc1-n1cnc(OCc2ccc(F)cc2F)c(Cl)c1=O`, the remaining at 0.75 h, 2 µM is 97% in data set [1] and 100% in [2]. Besides, the solubility in data set [3] (setting [16]) came out at 163 µg/mL (≈ 340 µM).
On to `Cc1ccc(C(=O)NC[C@H](C)CO)cc1-n1cnc(OCc2ccc(F)cc2F)c(Cl)c1=O`, for which the remaining at 0.75 h, 2 µM was 96% in data set [1] and 85% in data set [2]. In [3] (setting [16]), the solubility amounted to 94 µg/mL (≈ 197 µM).
For `Cc1ccc(C(=O)N[C@H](C)C(N)=O)cc1-n1cnc(OCc2ccc(F)cc2F)c(Cl)c1=O`, in that order: 77%, 72% and 147 µg/mL (≈ 308 µM).
For `Cc1ccc(C(=O)NCCO)cc1-n1cnc(OCc2ccc(F)cc2F)c(C)c1=O`, in that order: 84%, 99% and 28 µg/mL (≈ 65.2 µM).
As to `CCc1c(OCc2ccc(F)cc2F)ncn(-c2cc(C(=O)NCCO)ccc2C)c1=O`, the remaining at 0.75 h, 2 µM was 76% in data set [1] and 92% in data set [2]. The solubility in data set [3] (setting [16]) was found to be 20 µg/mL (≈ 45.1 µM).
Take `Cc1ccc(C(=O)NCCO)cc1-n1cnc(OCc2ccc(F)cc2F)c(Br)c1=O`: the solubility entry in data set [3] (buffer) is “Insoluble”.
In data set [8], `CNC(=O)c1ccc(C)c(-n2c(C)cc(OCc3ccc(F)cc3F)c(Br)c2=O)c1` [PH-797804] registered a logP of 3.35. For the same compound, the concentration in solution in data set [13] (solubility) came to 10 µg/mL (≈ 21 µM). The Papp in [14] is 15.9 ×10⁻⁶ cm/s. The compound also registered a bioavailability in data set [15] of 9.3%.
